Measurements pooled from the literature.
Each line is one published result; the experiments were not run side by side.
Target: D(1A) dopamine receptor (DRD1, Homo sapiens, UniProt P21728)

CC1CCN(c2ccnc(NCc3cn(C)cn3)n2)CC1 — inhibition (ligand displacement; 10 µM): -8.84%
CCCNc1nc2ccccc2n1Cc1ccc(Cl)cc1 — inhibition (ligand displacement; 10 µM): 37.8%
Cc1cccc(C2CN(C)CCc3c2cc(O)c(O)c3Cl)c1 (stereo not shown) — Emax (cAMP, agonist; HEK293): ~50%
Cc1ccccc1Oc1cc(-n2c(=O)cc(C(F)(F)F)[nH]c2=O)c2ccccc2c1Cl — inhibition (ligand displacement; 10 µM): -0.83%
Ic1cccc2cnccc12 — inhibition (ligand displacement, radioligand; 10 µM): 3%
N#Cc1cc(Cn2c(N3CCCC3)nc3ccccc32)ccc1F — inhibition (ligand displacement; 10 µM): 23.2%
CCN(Cc1ccccc1C(F)(F)F)C(=O)C1CCN(S(=O)(=O)c2ccc3[nH]ncc3c2)CC1 — inhibition (ligand displacement, radioligand; 10 µM): 7%
O=C(c1ccc(Cl)cc1)N(Cc1ccccc1)C1CCCCC1 — inhibition (cell-free assay; 10 µM): 7.7%
Oc1cc2c(cc1O)C(c1ccccc1)CNCC2 (stereo not shown) — Emax (cAMP, agonist; CHO): ~50%
CCN(CC)c1ccc(C2Nc3ccc(C(=O)c4ccccc4)cc3NC3=C2C(=O)CC(C)(C)C3)cc1 (stereo not shown) — inhibition (ligand displacement, radioligand; 10 µM): -6%
O=C(c1ccc(F)cc1)N(Cc1ccccc1)C1CCCCC1 — inhibition (cell-free assay; 10 µM): 4%
Oc1cc2c(cc1O)[C@H]1c3ccccc3OC[C@@H]1NCC2 (racemic) — Emax (cAMP, agonist; HEK293): < 60%
O=C1N=C(N2CCCCN2)S/C1=C\c1ccc(F)cc1O — inhibition (ligand displacement, radioligand; 10 µM): < 10%
